# Calls of active or inactive are those of the source. The rule behind the calls is not given here.
# Assays:
# Aorta [1] = test: Vasorelaxation activity against KCl-induced contraction in isolated Wistar rat thoracic endothelium-denulated aortic rings; type: functional, tissue-based
# Method in brief: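 Endothelium-denuded thoracic aortic rings from male Wistar rats (250−350 g); denudation confirmed by <10% relaxation to 10 μM ACh. Rings precontracted with 30 mM KCl; compound added at 3-fold increasing concentrations, 1 nM to 10 μM. Isometric tension recorded. Emax given as % of KCl tone; pIC50 derived. Mean ± standard error of 6−10 experiments; repeated with 1 μM ODQ.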
# J774 = test: Selectivity ratio of IC50 for COX1 in mouse J774 cells to IC50 for COX2 in mouse J774 cells; type: cell-based
# Method in brief: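 Ratio of J774 IC50s, COX-1 over COX-2. For COX-1, cells were pretreated with compound for 15 min, then given 15 μM arachidonic acid for 30 min at 37 °C. For COX-2, cells received E. coli LPS 10 μg/mL for 24 h with compound at 0.01–10 μM. PGE2 was measured by RIA in triplicate wells over three experiments. IC50 came from a sigmoidal fit.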
# [2] = molecular target: T1, Prostaglandin G/H synthase 1 (Mus musculus) (UniProt P22437); test: Inhibition of COX-1-mediated PGE2 production in arachidonic acid-stimulated mouse J774 cells at 10 uM incubated for 15 mins prior to arachidonic acid-challenge by radioimmunoassay; type: cell-based
# T1 sequence (whole entry): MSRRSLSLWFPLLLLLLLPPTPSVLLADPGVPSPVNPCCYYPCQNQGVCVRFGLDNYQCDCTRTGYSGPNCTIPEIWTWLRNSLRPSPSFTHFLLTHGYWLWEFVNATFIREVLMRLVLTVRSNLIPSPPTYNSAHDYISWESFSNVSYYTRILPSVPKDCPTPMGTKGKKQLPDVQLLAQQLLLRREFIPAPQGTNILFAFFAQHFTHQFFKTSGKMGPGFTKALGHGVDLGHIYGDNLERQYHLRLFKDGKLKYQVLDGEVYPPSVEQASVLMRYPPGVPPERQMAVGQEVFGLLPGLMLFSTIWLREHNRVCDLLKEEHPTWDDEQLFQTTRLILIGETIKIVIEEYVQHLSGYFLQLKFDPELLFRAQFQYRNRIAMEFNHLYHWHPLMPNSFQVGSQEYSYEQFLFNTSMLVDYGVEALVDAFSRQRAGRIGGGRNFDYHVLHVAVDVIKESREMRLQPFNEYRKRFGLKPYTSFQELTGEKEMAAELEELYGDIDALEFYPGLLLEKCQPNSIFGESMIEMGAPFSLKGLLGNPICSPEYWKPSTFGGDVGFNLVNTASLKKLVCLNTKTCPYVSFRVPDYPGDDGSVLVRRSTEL
# Method in brief: (§1)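 J774 murine macrophages grown in DMEM with 10% FBS and allowed to adhere for 2 h at 37 °C. Where inhibition exceeded 50%, 0.01–1 μM was also tested. Supernatant PGE2 was measured by RIA as % inhibition versus control, in triplicate wells over three experiments. IC50 came from a sigmoidal variable-slope fit.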
# [3] = molecular target: T2, Prostaglandin G/H synthase 1 (Mus musculus, UniProt P22437); test: Inhibition of COX-1-mediated PGE2 production in arachidonic acid-stimulated mouse J774 cells incubated for 15 mins prior to arachidonic acid-challenge by radioimmunoassay; type: cell-based
# T2 sequence (P22437 whole entry): T1 sequence (whole entry)
# Method in brief: as §1, with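 “2 h at 37 °C. Cells were pretreated with compound at 10 μM for 15 min, then given 15 μM arachidonic acid for 30 min at 37” for “2 h at 37”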
# Aorta [4] = test: Vasorelaxation activity against KCl-induced contraction in isolated Wistar rat thoracic endothelium-denulated aortic rings in the presence of guanylate cyclase inhibitor ODQ; type: functional, tissue-based
# Method in brief: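 Thoracic aortic rings from male Wistar rats (250–350 g), endothelium removed by rubbing; rings relaxing ≥10% to ACh 10 μM on KCl 30 mM tone were discarded. ODQ 1 μM was incubated, then rings were contracted with KCl 30 mM and given 3-fold increasing concentrations of 1 nM–10 μM.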
# [5] = molecular target: T3, Prostaglandin G/H synthase 2 (Mus musculus, UniProt Q05769); test: Inhibition of COX-2-mediated PGE2 production in LPS-stimulated mouse J774 cells after 24 hrs by radioimmunoassay; type: cell-based
# T3 sequence (Q05769 whole entry): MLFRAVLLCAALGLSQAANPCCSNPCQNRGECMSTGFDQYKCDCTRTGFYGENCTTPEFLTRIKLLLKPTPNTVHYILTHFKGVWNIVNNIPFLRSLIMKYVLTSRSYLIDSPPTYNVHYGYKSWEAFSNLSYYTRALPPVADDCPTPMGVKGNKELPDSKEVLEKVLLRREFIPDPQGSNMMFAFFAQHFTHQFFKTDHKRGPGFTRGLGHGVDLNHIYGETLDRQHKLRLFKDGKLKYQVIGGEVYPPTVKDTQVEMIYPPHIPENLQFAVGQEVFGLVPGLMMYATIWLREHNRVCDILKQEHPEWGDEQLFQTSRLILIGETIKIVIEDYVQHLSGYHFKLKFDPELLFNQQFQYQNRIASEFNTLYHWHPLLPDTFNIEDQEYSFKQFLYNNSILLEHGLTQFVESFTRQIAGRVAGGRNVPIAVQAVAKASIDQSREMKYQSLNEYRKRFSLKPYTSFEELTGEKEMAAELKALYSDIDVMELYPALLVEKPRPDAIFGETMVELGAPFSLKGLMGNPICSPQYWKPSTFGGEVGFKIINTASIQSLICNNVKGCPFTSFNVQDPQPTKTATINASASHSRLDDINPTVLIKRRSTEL
# [6] = molecular target: T1, Prostaglandin G/H synthase 1 (Mus musculus); test: Inhibition of COX-1-mediated PGE2 production in arachidonic acid-stimulated mouse J774 cells at 0.1 uM incubated for 15 mins prior to arachidonic acid-challenge by radioimmunoassay; type: cell-based; method in brief: as §1
# [7] = molecular target: T1, Prostaglandin G/H synthase 1 (Mus musculus); test: Inhibition of COX-1-mediated PGE2 production in arachidonic acid-stimulated mouse J774 cells at 1 uM incubated for 15 mins prior to arachidonic acid-challenge by radioimmunoassay; type: cell-based; method in brief: as §1
# [8] = molecular target: T4, Prostaglandin G/H synthase 2 (Mus musculus) (UniProt Q05769); test: Inhibition of COX-2-mediated PGE2 production in LPS-stimulated mouse J774 cells at 0.001 uM after 24 hrs by radioimmunoassay; type: cell-based
# T4 sequence (whole entry): T3 sequence (Q05769 whole entry)
# Rattus norvegicus [9] = test: Antiinflammatory activity against carrageenan-induced paw edema in Sprague-Dawley rat assessed as paw weight at 40 mg/kg, po administered 4 hrs post challenge measured after 30 mins (reference value: 63.2+/-3.3 g); type: functional
# Rattus norvegicus [10] = test: Antiinflammatory activity against carrageenan-induced paw edema in Sprague-Dawley rat assessed as paw weight at 20 mg/kg, po administered 4 hrs post challenge measured after 120 mins (reference value: 62.5+/-3.1 g); type: functional
# Rattus norvegicus [11] = test: Antiinflammatory activity against carrageenan-induced paw edema in Sprague-Dawley rat assessed as paw weight at 40 mg/kg, po administered 4 hrs post challenge measured after 60 mins (reference value: 63.2+/-3.3 g); type: functional
# Rattus norvegicus [12] = test: Antiinflammatory activity against carrageenan-induced paw edema in Sprague-Dawley rat assessed as paw weight at 40 mg/kg, po administered 4 hrs post challenge measured after 120 mins (reference value: 63.2+/-3.3 g); type: functional
# Rattus norvegicus [13] = test: Antiinflammatory activity against carrageenan-induced paw edema in Sprague-Dawley rat assessed as paw weight at 20 mg/kg, po administered 4 hrs post challenge measured after 60 mins (reference value: 62.5+/-3.1 g); type: functional
# Mus musculus = test: Analgesic activity in Swiss albino mouse abdominal constriction model assessed as reduction in acetic acid-induced writhing response for 10 mins at 20 to 40 mg/kg, po administered 30 mins prior to acetic acid-challenge measured after 5 mins relative to vehicle-treated control; type: functional, organism-based; settings: Abdomen
# Method in brief: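 Male Swiss albino mice (23−25 g); 0.6% acetic acid (10 mL/kg) injected ip. Stretching movements counted for 10 min, starting 5 min after administration. Oral doses in carboxymethylcellulose (CMC) vehicle, compared with vehicle-treated mice.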
# Rattus norvegicus [14] = test: Antiinflammatory activity against carrageenan-induced edema in Sprague-Dawley rat assessed as right hind paw volume at 40 mg/kg, po administered 4 hrs post challenge measured after 60 mins; type: functional
# Method in brief: (§2)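 Rats received intraplantar carrageenan. Right hind paw volume was measured 4 h after the carrageenan injection and compared with saline/carrageenan-treated controls. Oral dosing in CMC vehicle; volume recorded at 60 min after treatment.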
# Rattus norvegicus [15] = test: Antiinflammatory activity against carrageenan-induced edema in Sprague-Dawley rat assessed as right hind paw volume at 20 mg/kg, po administered 4 hrs post challenge measured after 60 mins; type: functional; method in brief: as §2
# Rattus norvegicus [16] = test: Antiinflammatory activity against carrageenan-induced paw edema in Sprague-Dawley rat assessed as paw weight at 20 mg/kg, po administered 4 hrs post challenge measured after 30 mins (reference value: 62.5+/-3.1 g); type: functional
inhibition [2] [%],IC50 [3] [nM],Compound,Emax (Aorta [1]) [%],IC50 (Aorta [1]) [nM],Ratio IC50 (J774),Activity (Aorta [4]),IC50 [5] [nM],other results
62,3180,CSc1ccc(-n2c(-c3ccc(S(C)(=O)=O)cc3)cc(CC(=O)OCCO)c2C)cc1,–,–,37.4,–,–,inhibition [6]: 11%; inhibition [7]: 40%
22,> 10000,Cc1c(CC(=O)OCCO)cc(-c2ccc(S(C)(=O)=O)cc2)n1-c1ccccc1,–,–,> 104,–,96,–
36,> 10000,CSc1ccc(-n2c(-c3ccc(S(C)(=O)=O)cc3)cc(CC(=O)OCCCO)c2C)cc1,–,–,> 38.5,–,–,–
5,> 10000,COc1ccc(-n2c(-c3ccc(S(C)(=O)=O)cc3)cc(CC(=O)OCCO)c2C)cc1,–,–,> 9.1,–,–,–
27,> 10000,COc1ccc(-n2c(-c3ccc(S(C)(=O)=O)cc3)cc(CC(=O)OCCCO)c2C)cc1,–,–,> 14.3,–,–,–
21,> 10000,Cc1c(CC(=O)OCCO)cc(-c2ccc(S(C)(=O)=O)cc2)n1-c1ccc(F)cc1,–,–,> 256,–,39,–
0,> 10000,Cc1c(CC(=O)OCCCO)cc(-c2ccc(S(C)(=O)=O)cc2)n1-c1ccc(F)cc1,–,–,> 179,–,56,–
–,> 10000,Cc1c(CC(=O)O)cc(-c2ccc(S(C)(=O)=O)cc2)n1-c1ccc(F)cc1,–,–,> 20,–,500,–
0,> 10000,Cc1c(CC(=O)O)cc(-c2ccc(S(C)(=O)=O)cc2)n1-c1ccccc1,–,–,> 10,–,–,–
45,> 10000,CSc1ccc(-n2c(-c3ccc(S(C)(=O)=O)cc3)cc(CC(=O)O)c2C)cc1,–,–,> 769,–,13,–
–,–,O=[N+]([O-])OCC(CO[N+](=O)[O-])O[N+](=O)[O-] [NITROGLYCERIN],73,126,–,–,–,–

Compound,inhibition [2] [%],IC50 [3] [nM],Emax (Aorta [1]) [%],IC50 (Aorta [1]) [nM],Ratio IC50 (J774),Activity (Aorta [4]),IC50 [5] [nM],other results
Cc1c(CC(=O)OCCCO[N+](=O)[O-])cc(-c2ccc(S(C)(=O)=O)cc2)n1-c1ccc(F)cc1,28,> 10000,41,> 10000,> 269,inactive,37.2,–
COc1ccc(-n2c(-c3ccc(S(C)(=O)=O)cc3)cc(CC(=O)OCCCO[N+](=O)[O-])c2C)cc1,–,> 10000,–,> 10000,> 4170,inactive,2.4,inhibition [7]: 0%; inhibition [8]: 39%
CSc1ccc(-n2c(-c3ccc(S(C)(=O)=O)cc3)cc(CC(=O)OCCO[N+](=O)[O-])c2C)cc1,0,> 10000,65,457,> 588,inactive,17,–
Cc1c(CC(=O)OCCO[N+](=O)[O-])cc(-c2ccc(S(C)(=O)=O)cc2)n1-c1ccc(F)cc1,0,> 10000,–,3390,> 345,inactive,29,–
COc1ccc(-n2c(-c3ccc(S(C)(=O)=O)cc3)cc(CC(=O)OCCO[N+](=O)[O-])c2C)cc1,55,6400,–,178,37.6,inactive,–,inhibition [6]: 12%; inhibition [7]: 30%
Cc1c(CC(=O)OCCCO[N+](=O)[O-])cc(-c2ccc(S(C)(=O)=O)cc2)n1-c1ccccc1,27,> 10000,44,> 10000,> 238,inactive,42,–
Cc1c(CC(=O)OCCCO[N+](=O)[O-])cc(-c2ccc(S(C)(=O)=O)cc2)n1-c1cccc(F)c1,75,1100,39,> 10000,151,inactive,7.3,Activity (Rattus norvegicus [9]): 45.5 g; Activity (Rattus norvegicus [10]): 40.7 g; Activity (Rattus norvegicus [11]): 44.9 g; Activity (Rattus norvegicus [12]): 36.8 g; inhibition [6]: 20%; inhibition [7]: 50%; Activity (Rattus norvegicus [13]): 45.1 g; Activity (Mus musculus): inactive; Activity (Rattus norvegicus [14]): 1.96 mL; Activity (Rattus norvegicus [15]): 2.05 mL; Activity (Rattus norvegicus [16]): 43.2 g
Cc1c(CC(=O)OCCO[N+](=O)[O-])cc(-c2ccc(S(C)(=O)=O)cc2)n1-c1ccccc1,19,> 10000,65,1740,> 233,inactive,–,–
CSc1ccc(-n2c(-c3ccc(S(C)(=O)=O)cc3)cc(CC(=O)OCCCO[N+](=O)[O-])c2C)cc1,0,> 10000,–,> 10000,> 370,inactive,–,–

# Source: ChEMBL document CHEMBL1938239, “Novel analgesic/anti-inflammatory agents: diarylpyrrole acetic esters endowed with nitric oxide releasing properties” (J Med Chem, 2011)
